# In PubChem BioAssay:
# Activity calls are given as the source filed them.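 Rule for the calls, unless noted: active = GFP response above 150% of the DMSO level; inconclusive = fewer than 70 events counted for a yeast strain; inactive = the rest.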
# Tests used:
# [1] = RPL19A-GFP modulators, yeast TOR pathway, confirmation, cell-based, S. cerevisiae, flow cytometry, cherry picks, mother/daughter gates (AID 2270;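 active = GFP response below 50% of the DMSO control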); conditions: S. cerevisiae RPL19A-GFP strain, 3 h, at 10 µM, stronger effect = lower value, 100 = same GFP as DMSO wells
# [2] = LAP4-GFP expression modulators in yeast, confirmation, cell-based, cherry picks, flow cytometry, mother/daughter gates (AID 2271;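 active = GFP response above 150% of the DMSO control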;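 note: ratio of sample to DMSO plate mean so 100% equals DMSO level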); conditions: S. cerevisiae LAP4-GFP strain, 3 h, at 10 µM, stronger effect = higher value, 100 means same as DMSO control
# Procedure, shortened: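 Test system: GFP-fusion yeast strain / Amount: 0.2 OD600 cells / Buffer or medium: SC medium / Dosing: 10 µM single dose / Incubation: compound exposure 3 h at 30 °C, end-over-end rotation / Detection: HT flow cytometry, GFP fluorescence channel / Evaluation: median GFP fluorescence as percent of plate-mean DMSO wells / Control set: DMSO-only negative wells, rapamycin 400 ng/mL positive wells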
# [3] = modulators of MEP2-GFP levels in yeast, confirmation, S. cerevisiae, flow cytometry GFP, cherry picks (AID 2272;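 active = GFP response above 150% of the DMSO control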;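 note: ratio of well signal to plate DMSO mean so 100% equals DMSO level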); conditions: S. cerevisiae MEP2-GFP strain, 3 h, at 10 µM, stronger effect = higher value
# [4] = AGP1-GFP expression modulators, hit retest, confirmation, cell-based, flow cytometry, S. cerevisiae, cherry picks (AID 2273);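 note: median GFP channel fluorescence over the whole cell population gate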; conditions: S. cerevisiae AGP1-GFP strain, 3 h, at 10 µM
# [5] = modulators of CIT2-GFP expression in yeast, confirmation, S. cerevisiae, GFP fusion, cherry picks, mother/daughter gates (AID 2274); conditions: S. cerevisiae CIT2-GFP strain, flow cytometry, 3 h, at 10 µM, stronger effect = higher value
# [6] = measured here: daughter cell gate
# [7] = measured here: mother cell gate
# [8] = measured here: daughter cell gate response
# [9] = measured here: mother cell gate response
Compound,GFP response vs DMSO [1],"GFP response vs DMSO [1, 6]","GFP response vs DMSO [1, 7]",GFP response relative to DMSO [2],"GFP response relative to DMSO [2, 8]","GFP response relative to DMSO [2, 9]",GFP response vs DMSO [3],"GFP response, % of DMSO [4]","GFP response, % of DMSO [5]","GFP response, % of DMSO [5, 6]","GFP response, % of DMSO [5, 7]"
Cc1noc(/C=C/c2ccccn2)c1[N+](=O)[O-],95.6% (inactive),96.1%,90.8%,139% (inactive),132%,142%,99% (inactive),96.7% (inactive),90.1% (inactive),97.4%,84.6%
Cc1ccc(S(=O)(=O)N2CC3CCC2C3)cc1 (stereo not drawn),101% (inactive),100%,104%,97.4% (inactive),97.2%,99.3%,97.8% (inactive),97.4% (inactive),112% (inactive),110%,114%
Cc1cc(N2CCCCC2)n2ncc(-c3ccccc3)c2n1,97.6% (inactive),97.3%,98.4%,102% (inactive),106%,102%,95.7% (inactive),95.2% (inactive),104% (inactive),103%,103%
COc1cccc2cc(C(=O)N3CCN(C/C=C/c4ccccc4)CC3)c(=O)oc12,98.6% (inactive),99.6%,98%,97% (inactive),95.9%,98.4%,103% (inactive),96.7% (inactive),95.9% (inactive),93.8%,96.8%
Clc1ccc(Nc2ncnc3ccc(Br)cc23)cc1,98.4% (inactive),89.5%,99%,122% (inactive),102%,124%,95.4% (inactive),86.2% (inactive),86.3% (inactive),83.5%,84%
COc1cc(C)c(C)cc1S(=O)(=O)N1CCCCC1c1cccnc1 (stereo not drawn),98.4% (inactive),98.8%,99.2%,102% (inactive),105%,99.5%,99.5% (inactive),100% (inactive),96.4% (inactive),100%,95.6%
CCOC(=O)CSC1=NC(=O)/C(=C/c2ccc(Br)cc2)S1,96.3% (inactive),86.3%,92.8%,161% (active),136%,170%,98.8% (inactive),103% (inactive),83.5% (inactive),77.8%,79.8%
CCOc1ccc(-c2noc(-c3cccnc3)n2)cc1OC,97.2% (inactive),97.1%,96.4%,99.2% (inactive),99.2%,98.3%,100% (inactive),95.6% (inactive),104% (inactive),103%,98.5%
Cc1nc2ccccc2c(=O)n1/N=C/c1ccc([N+](=O)[O-])o1,104% (inactive),108%,104%,121% (inactive),120%,121%,116% (inactive),102% (inactive),121% (inactive),128%,115%
O=C(O)c1ccc(Sc2ccccn2)c([N+](=O)[O-])c1,98% (inactive),99.1%,98.2%,96.7% (inactive),97.6%,95.1%,102% (inactive),97% (inactive),99.7% (inactive),101%,98.5%
O=C(Cc1ccc(-c2ccccc2)cc1)OCC(=O)N1CCCC1=O,96.5% (inactive),93.9%,97.2%,112% (inactive),111%,114%,97.8% (inactive),96.3% (inactive),91.3% (inactive),89.9%,91.2%
CC(=O)Oc1c(C)cc(Cl)cc1C(=O)Nc1ccc([N+](=O)[O-])cc1Cl,97% (inactive),96%,98.2%,91.2% (inactive),92%,93%,101% (inactive),97.9% (inactive),90.9% (inactive),93.7%,89.8%
Cc1ccc(C(c2cc(Cl)c3cccnc3c2O)N2CCN(C)CC2)cc1 (stereo not drawn),81.4% (inactive),94.4%,67.7%,184% (active),141%,208%,116% (inactive),95.9% (inactive),119% (inactive),97.4%,113%
COc1ccc(CC(=O)NCc2ccccn2)cc1OC,97.6% (inactive),97.8%,98%,93.8% (inactive),95.6%,96.2%,100% (inactive),100% (inactive),97.8% (inactive),96.5%,95.5%
Cc1ccc(S(=O)(=O)N(Cc2ccc(F)cc2)Cc2ccco2)cc1,97.6% (inactive),96.7%,97.7%,102% (inactive),105%,104%,103% (inactive),97.9% (inactive),97.2% (inactive),99.3%,98.2%
COc1cccc(C(=O)Nc2ccc(NC(=O)c3cc4ccccc4o3)c(OC)c2)c1,100% (inactive),98.1%,103%,89% (inactive),92.5%,89%,102% (inactive),95% (inactive),108% (inactive),105%,111%
O=C1C(Cl)=C(N2CCN(Cc3ccccc3)CC2)C(=O)N1c1ccccc1,98.6% (inactive),98.4%,98.5%,96.2% (inactive),95.6%,96.2%,100% (inactive),97.8% (inactive),99.1% (inactive),98.1%,96.6%

Compound,GFP response vs DMSO [1],"GFP response vs DMSO [1, 6]","GFP response vs DMSO [1, 7]",GFP response relative to DMSO [2],"GFP response relative to DMSO [2, 8]","GFP response relative to DMSO [2, 9]",GFP response vs DMSO [3],"GFP response, % of DMSO [4]","GFP response, % of DMSO [5]","GFP response, % of DMSO [5, 6]","GFP response, % of DMSO [5, 7]"
CCCc1[nH]nc2c1C(c1ccc(O)c(OC)c1)C(C#N)=C(N)O2 (stereo not drawn),103% (inactive),101%,103%,92.6% (inactive),94.1%,93.1%,107% (inactive),97.6% (inactive),103% (inactive),101%,103%
CCOc1cc(C(=O)N2CCN(c3ccc(C(C)=O)cc3)CC2)cc(OCC)c1OCC,91.8% (inactive),91.2%,89.8%,126% (inactive),110%,125%,109% (inactive),104% (inactive),106% (inactive),105%,105%
COc1ccc(N2CCN(c3nc4c(C)cccn4c(=O)c3/C=C(\C#N)C(N)=O)CC2)cc1,97.8% (inactive),97.3%,97.5%,101% (inactive),101%,101%,103% (inactive),106% (inactive),103% (inactive),105%,102%
Cc1cc(NCCCn2ccnc2)n2ncc(-c3ccccc3)c2n1,96.6% (inactive),99.1%,96.7%,95.7% (inactive),94.2%,96.2%,99% (inactive),104% (inactive),100% (inactive),101%,101%
CC(C)c1nc2ccccn2c1NC1CCCCC1,101% (inactive),98.4%,98%,97.9% (inactive),99.2%,98.3%,100% (inactive),102% (inactive),101% (inactive),103%,101%
CN(C(=O)c1cccnc1)c1nc(-c2ccccc2)cs1,97.6% (inactive),97.3%,95%,102% (inactive),99%,102%,106% (inactive),96.1% (inactive),98.6% (inactive),99.3%,96%
O=C(Cc1ccc(Cl)cc1)Nc1ccc(Br)cn1,103% (inactive),100%,103%,108% (inactive),106%,111%,118% (inactive),113% (inactive),105% (inactive),112%,99.3%
Cc1cc(C)c(C)c(S(=O)(=O)ON2C(=O)c3ccccc3C2=O)c1C,103% (inactive),97.5%,94.1%,206% (active),170%,204%,114% (inactive),97.3% (inactive),105% (inactive),113%,91%
Cc1nnc(NC(=O)c2csc3c2CCC(C)C3)s1 (stereo not drawn),91.5% (inactive),87.2%,93.3%,117% (inactive),110%,124%,93.5% (inactive),93% (inactive),78.2% (inactive),76.8%,77.3%
Cc1ccccc1N1C(=O)c2cccc3c(N(C)CCO)ccc(c23)C1=O,99.5% (inactive),99.8%,100%,100% (inactive),99.3%,98.5%,104% (inactive),103% (inactive),101% (inactive),102%,100%
Cc1ccc(S(=O)(=O)/N=C(\Sc2ccccc2)c2ccccc2)cc1,99.5% (inactive),98.3%,98.6%,151% (active),134%,148%,106% (inactive),97.3% (inactive),92.1% (inactive),92.7%,87.5%
CC(=O)Oc1oc(-c2ccccc2)nc1C=Nc1ccccc1,102% (inactive),101%,98.6%,126% (inactive),119%,130%,97.2% (inactive),95.2% (inactive),90.3% (inactive),92.3%,89.3%
COc1ccccc1NC(=O)Cn1nnc(-c2ccccc2NC(=O)c2ccco2)n1,95.9% (inactive),96.1%,96.6%,85.4% (inactive),87.9%,89%,100% (inactive),95.4% (inactive),99.1% (inactive),98.1%,99.8%
CCOC(=O)C1CCCN(c2nc3c(C)cccn3c(=O)c2/C=C(\C#N)C(=O)NCc2ccco2)C1 (stereo not drawn),102% (inactive),101%,101%,101% (inactive),102%,99.5%,114% (inactive),95.2% (inactive),104% (inactive),104%,100%
O=C1c2cccc3cccc(c23)C(=O)N1c1ccncc1,96.4% (inactive),97%,98.8%,84.9% (inactive),85%,84.7%,97.5% (inactive),103% (inactive),105% (inactive),106%,106%
O=C(COc1c(Br)cc(Br)c2cccnc12)N1CCc2ccccc2C1,98.2% (inactive),97.8%,97.2%,140% (inactive),124%,144%,112% (inactive),93.2% (inactive),101% (inactive),102%,95.6%
